The text below walks through data of publication PMC3673019 (Biochemistry, 2012).

“Also recorded” adds a separate entry of the source. Read-outs that look alike come from different tables or passages of the source.

The target of data set [1] is T1, eEF-2K (Homo sapiens, UniProt O00418). It is filed as biochemical.
For another data set, the system named is HEK-293T cells. The experiment in a line: Western blot of phospho-eEF2. It is filed as cell-based. Conditions: 4 µM NH125, 0–12 h. (In general: Immunoblotting shows a protein as a band on a membrane.)
Another data set concerns cancer cell lines. Conditions: read-out: EC50, decrease of viability; a number of cancer cell lines; cited from earlier work.
A further data set has as its system A549 lung cancer cells. As to the kind of experiment: Western blot of phospho-eEF2. It is filed as cell-based. Particulars: 4 µM NH125, 0–12 h.
For data set [2], the system named is human microvascular endothelial cells (HMVECs). Conditions: 200 nM NH125, 2 hour pre-incubation; cited from earlier work.
In the next data set the target is ERK2 (Homo sapiens, UniProt P28482). As to the kind of experiment: Dose-response inhibition assay against ERK2. The format is biochemical. A digest of the protocol:
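Radiometric kinase assay: 2 nM ERK2, 500 µM [γ-32P]-ATP, 20 µM Ets1 substrate, test compound 0–500 µM. IC50 and Hill coefficient came from a dose-response equation fit.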

The subject of data set [3] is MDA-MB-231 breast cancer cells. The experiment in a line: Western blot of phospho-eEF2. It is filed as cell-based. Particulars: 4 µM NH125, 0–12 h.
For another data set, the system named is C6 glioma cells. Conditions: 1 µM NH125, 12 hours; cited from earlier work.
The target in data set [4] is T1, eEF-2K. As to the kind of experiment: Dose-response inhibition of Pep-S phosphorylation by NH125. Particulars: in the presence of 0.1% triton X-100. It is filed as biochemical.
In a further data set the target is T2, TRPM7 (Homo sapiens, UniProt Q96QT4).
T2 sequence (Q96QT4 1551-1830): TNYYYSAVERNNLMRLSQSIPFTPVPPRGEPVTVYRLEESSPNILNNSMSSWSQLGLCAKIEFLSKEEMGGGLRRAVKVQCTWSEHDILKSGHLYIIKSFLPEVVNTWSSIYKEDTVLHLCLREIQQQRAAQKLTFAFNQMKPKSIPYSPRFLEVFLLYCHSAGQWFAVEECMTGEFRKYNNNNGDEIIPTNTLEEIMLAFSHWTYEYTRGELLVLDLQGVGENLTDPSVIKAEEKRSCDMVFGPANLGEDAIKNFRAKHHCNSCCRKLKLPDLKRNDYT
As to the kind of experiment: Dose-response inhibition assay against TRPM7. The format is biochemical. Conditions: 25 nM TRPM7, 500 µM ATP (data not shown).

Data set [5] concerns the target T1, eEF-2K. The experiment in a line: Phosphorylation of wheat germ EF2 by eEF-2K in vitro. The format is biochemical.
In data set [6] the test system is eEF2 phosphorylation in the hippocampus. Conditions: 5 mg/kg, 30 minutes, mice; cited from earlier work.
In data set [7] the test system is H1299, PC3, HeLa, H460 and C6 cell lines. Conditions: NH125 for 6 hours; cited from earlier work.
Another data set concerns GST-eEF-2K. Particulars: in vitro kinase assay; cited from earlier work.
Data set [8] concerns eEF-2K. Particulars: cited from earlier work.
The conditions of data set [9]: cited from earlier work.
The mark [10] stands for this setting: varied ATP 12.5–125 µM, fixed Pep-S 50 µM.

T1 sequence (O00418 whole entry): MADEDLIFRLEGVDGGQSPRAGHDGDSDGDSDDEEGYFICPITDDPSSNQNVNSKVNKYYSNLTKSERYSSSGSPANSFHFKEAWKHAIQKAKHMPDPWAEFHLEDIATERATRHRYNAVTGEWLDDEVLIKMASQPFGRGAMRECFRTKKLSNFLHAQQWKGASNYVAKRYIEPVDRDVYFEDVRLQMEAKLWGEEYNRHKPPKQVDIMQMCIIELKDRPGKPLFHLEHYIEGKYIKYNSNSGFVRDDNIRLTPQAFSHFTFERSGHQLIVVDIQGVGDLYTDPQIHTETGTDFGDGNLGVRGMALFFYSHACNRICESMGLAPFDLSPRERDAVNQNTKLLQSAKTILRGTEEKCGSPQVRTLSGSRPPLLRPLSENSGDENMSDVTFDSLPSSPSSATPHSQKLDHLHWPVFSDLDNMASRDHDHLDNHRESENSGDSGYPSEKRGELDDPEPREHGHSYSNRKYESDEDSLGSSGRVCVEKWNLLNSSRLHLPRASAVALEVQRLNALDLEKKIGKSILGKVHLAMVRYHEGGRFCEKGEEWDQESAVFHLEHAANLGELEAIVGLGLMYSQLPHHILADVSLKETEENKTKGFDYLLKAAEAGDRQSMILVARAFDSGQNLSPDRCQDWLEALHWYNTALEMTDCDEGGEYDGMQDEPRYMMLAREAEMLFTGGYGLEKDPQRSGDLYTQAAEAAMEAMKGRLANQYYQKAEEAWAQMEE
ERK2, sequence (P28482 whole entry, species assumed): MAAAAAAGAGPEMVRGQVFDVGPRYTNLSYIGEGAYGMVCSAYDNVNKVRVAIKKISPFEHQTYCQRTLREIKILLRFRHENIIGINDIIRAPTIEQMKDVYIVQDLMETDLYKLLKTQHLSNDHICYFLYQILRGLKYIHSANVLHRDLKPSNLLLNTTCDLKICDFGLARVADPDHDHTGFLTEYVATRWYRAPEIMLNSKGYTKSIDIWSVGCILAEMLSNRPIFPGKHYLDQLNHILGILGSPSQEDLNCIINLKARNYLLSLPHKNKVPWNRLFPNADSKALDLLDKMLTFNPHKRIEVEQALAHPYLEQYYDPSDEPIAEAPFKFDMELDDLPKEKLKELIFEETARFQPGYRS

As to `Nc1ncnc2c1ncn2[C@@H]1O[C@H](COP(=O)(O)OP(=O)(O)O)[C@@H](O)[C@H]1O` [ADP, adenosine diphosphate], the Mechanism of inhibition result on eEF-2K [1] (setting [10]) is “Competitive ^d”; on eEF-2K [1] (varied Pep-S, fixed ATP 50 µM), “Mixed ^g”.

The Kd is the free concentration of one partner at which half of the binding sites on the other are occupied at equilibrium, for simple one-to-one binding. `Nc1ncnc2c1ncn2[C@@H]1O[C@H](COP(=O)(O)OP(=O)(O)OP(=O)(O)O)[C@@H](O)[C@H]1O` [ATP, adenosine triphosphate] had a Kd on eEF-2K [1] of 16.2 ± 6.9 µM.

A word on the EC50: it is the midpoint of the concentration-response curve. A word on the IC50: it is the concentration needed to halve the response being measured. The Hill coefficient is the slope factor of the fitted curve. Take `CCCCCCCCCCCCCCCC[n+]1ccn(Cc2ccccc2)c1C.[I-]` [NH125, 1-benzyl-3-cetyl-2-methylimidazolium iodide]: the “levels of eEF-2K and eEF-2” value (in the data set on HEK-293T cells; in the data set with A549 lung cancer cells; in data set [3]) was “increase” each time. For the same compound, the “phospho-eEF2 (Thr-56) level” value (with HEK-293T cells (versus DMSO); in the data set on A549 lung cancer cells (versus DMSO); in data set [3] (versus DMSO)) was “No sign of decrease; also recorded: increased; also recorded: no inhibition was observed; also recorded: did not inhibit” in each case. Also, the half-maximal effective concentration (EC50) in the data set with cancer cell lines was 1 to 5 µM. For the same compound, in data set [2], the “resveratrol-induced eEF2 phosphorylation” value is listed as “inhibition”. The figures for the IC50 against ERK2 and in the data set on GST-eEF-2K were 70 µM and 0.06 µM, respectively. Also, the Hill coefficient at ERK2 (2 nM ERK2, 500 µM ATP (data not shown)) came out at 3.6; on eEF-2K [4], 1.0 ± 0.28; at TRPM7 it was 1.6. Moreover, in the data set with C6 glioma cells, the “phosphorylation of eEF2” value is given as “strongly inhibits”. Further, the “effect on the rate of phosphorylation of wheat germ eEF2” value on eEF-2K [5] (NH125 0–5 µM, 1 µM eEF2, 7.5 µM ATP, 10 nM eEF-2K) is given as “no detectable effect; also recorded: failed to inhibit”. The “effect on phosphorylation of wheat germ eEF2” value at eEF-2K [5] (NH125 12.5 – 50 µM (Figure S3)) is given as “inhibition is observed”. In data set [6], the “eEF2 phosphorylation in the hippocampus” value is recorded as “observable decrease”. The “phosphorylation of eEF-2” value in data set [7] is given as “induction; also recorded: induce phosphorylation”.

Turning to `CC(=O)c1c(O)c(C)c(O)c(Cc2c(O)c3c(c(C(=O)/C=C/c4ccccc4)c2O)OC(C)(C)C=C3)c1O` [Rottlerin, rottlerin], the kinase selectivity result in the data set with eEF-2K [8] is “nonspecific inhibitor of multiple protein kinases”.

Regarding `O=C1OC(c2cc(I)c(O)c(I)c2)(c2c(I)cc(O)cc2I)c2ccccc21` (stereo not shown) [tetraiodophenolphthalein], the diameter of aggregates entry in [9] is on record as “approximately 150 nm”.

With Ac-RKKYKFNEDAERRRFL-NH2 [Pep-I], the Mechanism of inhibition result is recorded as “Mixed ^g” at eEF-2K [1] (setting [10]) and “Competitive ^d” at eEF-2K [1] (varied Pep-S, fixed ATP 50 µM).
